From paper PMC8320611 (Current Research in Toxicology, 2020)
Values belong to the compound of their own block, whether it stands above or below them.

How the values were obtained:
[1] = ref Hu et al., 2007; cited from earlier work
HepG2 cells [2] = test: Comet assay; type: cell-based, human; conditions: for Total DNA strand breaks with FPG treatment (%-TI): HepG2, 24 h, 10 or 100 μM, FPG treated, two independent experiments; for Background DNA-strand breaks (tail intensity): HepG2, 24 h incubation, 10–100 μM, without FPG
Summary of the method: (§1)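 Cells at 80–90% confluence, viability >80% by trypan blue (HepG2 in RPMI 1640, HT29 in DMEM; 5% FCS) were exposed 24 h to 10 or 100 μM test compound from DMSO stock diluted 1:1000. Controls were 0.1% DMSO and 10 J/m2 UVC. Slides were lysed overnight at 4 °C, then treated with FPG or buffer. Unwinding was pH 13.5, 20 min; electrophoresis 20 min, 25 V. Mean tail intensity was scored on 2 × 50 cells/slide. Without FPG: three independent experiments; with FPG: two, in duplicate.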

HepG2 cells [3] = test: Resazurin reduction assay; type: cell-based, human; conditions: HepG2, 1 h or 24 h incubation, 0–100 μM, vs negative control 1% DMSO
Summary of the method: (§2)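 Cells were seeded at 180,000 per well (HepG2 in RPMI 1640, HT29 in DMEM; 5% FCS, 37 °C, 5% CO2). After 24 h they were exposed to 0.1, 1, 10 or 100 μM test compound for 1 h or 24 h, using DMSO stocks diluted 1:100, in triplicate. Controls were 0.1% SDS and 1% DMSO. Cells were washed and given resazurin for 1 h; fluorescence was read at 544/590 nm. Blank-subtracted values are % of DMSO control, mean ± SD of three experiments.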

[4] = test system: HT29 clone 19A human colon tumor cells; conditions: ref Pool-Zobel et al., 2000, cited from earlier work; for DNA strand breaks (comet assay): 15 min incubation, 100 μM END and ENL
HT29 cells [5] = test: Comet assay; type: cell-based, human; conditions: for Total DNA strand breaks with FPG treatment (%-TI): HT29, 24 h, 10 or 100 μM, FPG treated, two independent experiments; for Background DNA-strand breaks (tail intensity): HT29, 24 h incubation, 10–100 μM, without FPG
Summary of the method: as §1

HT29 cells [6] = test: Resazurin reduction assay; type: cell-based, human; conditions: HT29, 1 h or 24 h incubation, 0–100 μM, vs negative control 1% DMSO
Summary of the method: as §2

[7] = in vitro studies; ref Prasad, 2000; cited from earlier work
[8] = test system: human ovary carcinoma cell line ES-2; conditions: ES-2, 48 h incubation, at 1 mM; ref Liu et al., 2017; cited from earlier work
[9] = test system: extracellular vascular endothelial growth factor (VEGF); conditions: in vivo, mice with established human breast cancer; ref Dabrosin et al., 2002; cited from earlier work
[10] = test system: microbiota from human faeces; conditions: incubation with microbiota from human faeces for 24 h; ref Heinonen et al., 2001; cited from earlier work
[11] = stated in the introduction, no reference given; cited from earlier work
[12] = test system: human myelocytic HL-60 leukemia cancer cells; conditions: HL-60, incubation with 0.5–40 μM; ref Park et al., 2008; cited from earlier work

Total DNA strand breaks with FPG treatment (%-TI) (HepG2 cells [2]): No modulation
Background DNA-strand breaks (tail intensity) (HepG2 cells [2]): No significant modulation
Relative vitality (HepG2 cells [3]): no significant reductions
Total DNA strand breaks with FPG treatment (%-TI) (HT29 cells [5]): No modulation
Background DNA-strand breaks (tail intensity) (HT29 cells [5]): No significant modulation
Relative vitality (HT29 cells [6]): no significant reductions
Compound: OC[C@H](Cc1cccc(O)c1)[C@H](CO)Cc1cccc(O)c1 [END, (2R,3R)-2,3-bis[(3-hydroxyphenyl)methyl]butane-1,4-diol]
Protection against DNA damage and lipid peroxidation [1]: protect against DNA damage and lipid peroxidation
DNA strand breaks (comet assay) [4]: no differences to the negative control
Oxidised pyrimidine DNA bases [4]: reduced
Levels of reactive oxygen species (antioxidant effect) [7]: reduce the levels of reactive oxygen species
Vitality [8]: significant decrease in vitality

Total DNA strand breaks with FPG treatment (%-TI) (HepG2 cells [2]): no significant modulation
Background DNA-strand breaks (tail intensity) (HepG2 cells [2]): No significant modulation
Relative vitality (HepG2 cells [3]): no significant reductions
Total DNA strand breaks with FPG treatment (%-TI) (HT29 cells [5]): no significant modulation
Background DNA-strand breaks (tail intensity) (HT29 cells [5]): No significant modulation
Relative vitality (HT29 cells [6]): no significant reductions
Compound: O=C1OC[C@H](Cc2cccc(O)c2)[C@H]1Cc1cccc(O)c1 [ENL, (3R,4R)-3,4-bis[(3-hydroxyphenyl)methyl]oxolan-2-one]
Extracellular VEGF [9]: suppressed
Protection against DNA damage and lipid peroxidation [1]: protect against DNA damage and lipid peroxidation
DNA strand breaks (comet assay) [4]: no differences to the negative control
Oxidised pyrimidine DNA bases [4]: reduced
Oxidized purine DNA bases [4]: had such an impact
Levels of reactive oxygen species (antioxidant effect) [7]: reduce the levels of reactive oxygen species
Vitality [8]: significant decrease in vitality

Compound: COc1cc([C@H]2OC[C@H]3[C@@H]2CO[C@@H]3c2ccc(O[C@@H]3O[C@H](CO)[C@@H](O)[C@H](O)[C@H]3O)c(OC)c2)ccc1O[C@@H]1O[C@H](CO)[C@@H](O)[C@H](O)[C@H]1O [Pin-DG, pinoresinol diglycoside]
Conversion into END and ENL [10]: 55%

Compound: COc1cc(C[C@@H](CO)[C@H](CO)Cc2ccc(O)c(OC)c2)ccc1O [Seco, secoisolariciresinol]
Protection against DNA damage and lipid peroxidation [1]: protect against DNA damage and lipid peroxidation
Conversion into END and ENL [10]: 72%
Levels of reactive oxygen species (antioxidant effect) [7]: reduce the levels of reactive oxygen species

Compound: COc1cc(C[C@@H](CO[C@@H]2O[C@H](CO)[C@@H](O)[C@H](O)[C@H]2O)[C@H](CO[C@@H]2O[C@H](CO)[C@@H](O)[C@H](O)[C@H]2O)Cc2ccc(O)c(OC)c2)ccc1O [Seco-DG, seco-diglycoside]
Solubility in water [11]: highly soluble

Relative vitality (HepG2 cells [3]): no significant reductions
Relative vitality (HT29 cells [6]): no significant reductions
Compound: COc1cc([C@H]2OC[C@H]3[C@@H]2CO[C@@H]3c2cc(OC)c(O)c(OC)c2)cc(OC)c1O [Syr, 4,4′-(1S,3aR,4S,6aR)-Tetrahydro-1H,3H-furo[3,4-c]furan-1,4-diylbis(2,6-dimethoxy-phenol)]
Cell vitality (MTT assay) [12]: significant concentration-dependent decrease

Compound: O=c1c(-c2ccc(O)cc2)coc2cc(O)cc(O)c12 [genistein, reference compound]
DNA strand breaks (comet assay) [4]: induced highly significant
